One experiment deals with SH-SY5Y cells. As to the kind of experiment: Intracellular calcium / calcium influx in SH-SY5Y cells. The experiment is classed as cell-based, human. Conditions: for inhibition of prorenin-induced calcium influx: 1 μmol/L inhibitor.
In the next experiment the test system is PRR. Conditions: cited from earlier work.
The subject of experiment [1] is hypertensive RA mice. Particulars: systemic enalapril; cited from earlier work.
The subject of experiment [2] is hypertensive RA mice. As to the kind of experiment: Acute intracerebroventricular infusion, BP in renin-angiotensinogen. Conditions: losartan 3 mmol/L, 10-minute icv infusion, n=4. The experiment is classed as in vivo, mouse. Summed up:
(§1)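 Test compound, scrambled peptide (1 mmol/L, control) or losartan was infused intracerebroventricularly over 10 minutes into hypertensive mice. BP was traced in real time before, during and after the infusion. The read-out was change in mean arterial pressure (ΔMAP).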

Experiment [3] concerns DOCA-salt hypertensive mice. The experiment is classed as in vivo, mouse. Particulars: losartan 3 mmol/L, 10-minute icv infusion, n=5. The method in brief:
as §1

The next experiment concerns normotensive SHAM mice. Put plainly: Acute intracerebroventricular infusion, BP in normotensive SHAM mice. Conditions: icv PRO20 1 mmol/L or losartan 3 mmol/L, n=4. It is filed as in vivo, mouse.
In experiment [4] the test system is ERK-1/2 phosphorylation, Neuro-2A cells. Put plainly: ERK-1/2 phosphorylation in Neuro-2A cells. It is filed as cell-based, mouse. The method in brief: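 Neuro-2A cells were kept in serum-free medium overnight, then pretreated with losartan 10 μmol/L for 30 minutes. They were then exposed for 15 minutes to prorenin (4 nmol/L), HRP (1 μmol/L) or test peptide (1 μmol/L). Total and phosphorylated ERK-1/2 were measured by Western blot. PRR knockdown cells were transfected with AAV-PRR-shRNA for 3 days.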

The test system of experiment [5] is prorenin-induced hypertension, C57Bl/6J mice. Particulars: cited from earlier work.
Experiment [6] concerns DOCA-salt hypertension, mice. Particulars: icv infusion of losartan; cited from earlier work.
A further experiment has as its system ERK-1/2. Conditions: cited from earlier work.
The test system of another experiment is diabetic nephropathy. Conditions: cited from earlier work.
Experiment [7] has as its system spontaneously hypertensive rats. Conditions: cited from earlier work.
Experiment [8] has as its system diabetic hypertensive rats. Conditions: cited from earlier work.
In the next experiment the test system is prorenin. Particulars: cited from earlier work.
The target in experiment [9] is (pro)renin receptor (PRR), human brain (Homo sapiens, UniProt O75787). As to the kind of experiment: PRO20-FITC fluorescence binding to human brain sections. Conditions: PRO20-FITC 1 nmol/L, unlabeled human prorenin 1 μmol/L, human PVN. The method in brief: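 Human PVN sections were incubated with FITC-labelled test peptide, 1 nmol/L with or without unlabelled human prorenin 1 μmol/L. For a concentration series (0.2, 0.5, 1, 2, 5 nmol/L), n=5–6 per concentration. Nuclei were stained with DAPI. Relative fluorescence units were total fluorescence density minus background in each image.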
Chain of (pro)renin receptor (PRR), human brain (O75787 17-350): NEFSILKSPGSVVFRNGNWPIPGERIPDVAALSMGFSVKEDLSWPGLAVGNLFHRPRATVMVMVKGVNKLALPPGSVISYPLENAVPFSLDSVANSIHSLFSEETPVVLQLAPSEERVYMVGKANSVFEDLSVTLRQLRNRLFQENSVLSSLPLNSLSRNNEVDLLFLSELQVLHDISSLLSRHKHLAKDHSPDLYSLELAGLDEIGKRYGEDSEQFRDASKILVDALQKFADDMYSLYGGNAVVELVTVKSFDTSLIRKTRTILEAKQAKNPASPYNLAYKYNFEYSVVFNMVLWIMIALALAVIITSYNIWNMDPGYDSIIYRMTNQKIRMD

Experiment [10] relates to plasminogen-activator inhibitor 1 release. Conditions: prorenin 4 nmol/L; cited from earlier work.
In experiment [11] the target is (pro)renin receptor (PRR), mouse brain (Mus musculus, UniProt Q9CYN9). As to the kind of experiment: PRO20-FITC fluorescence binding to mouse brain sections. Particulars: PRO20-FITC 5 nmol/L, unlabeled mouse prorenin 1 μmol/L, mouse PVN. The method in brief: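 Mouse PVN sections were incubated with FITC-labelled test peptide, 5 nmol/L with or without unlabelled mouse prorenin 1 μmol/L. For a concentration series (1, 2, 5, 10, 20 nmol/L), n=5–6 per concentration. PVN from neuron-specific PRR-knockout mice was also examined. Nuclei were stained with DAPI. Relative fluorescence units were total fluorescence density minus background per image.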
Chain of (pro)renin receptor (PRR), mouse brain (Q9CYN9 18-350): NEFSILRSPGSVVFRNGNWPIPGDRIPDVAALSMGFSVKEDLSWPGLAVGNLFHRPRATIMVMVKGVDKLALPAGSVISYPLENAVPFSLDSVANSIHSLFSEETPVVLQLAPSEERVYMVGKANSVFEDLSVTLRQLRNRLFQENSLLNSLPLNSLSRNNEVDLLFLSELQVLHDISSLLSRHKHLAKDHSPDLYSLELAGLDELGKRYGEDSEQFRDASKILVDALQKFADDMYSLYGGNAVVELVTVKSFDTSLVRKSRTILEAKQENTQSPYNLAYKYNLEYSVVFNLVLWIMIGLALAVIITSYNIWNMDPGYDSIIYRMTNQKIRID

Experiment [12] has as its system prorenin-induced hypertension, C57Bl/6J mice. Put plainly: Pressor response to acute intracerebroventricular infusion of mouse prorenin. The experiment is classed as in vivo. Conditions: mouse prorenin 2.4 μmol/L + scrambled peptide 100 μmol/L, 3 μL/min for 10 minutes, icv.
The mark [13] stands for this setting: human prorenin 4 nmol/L, n=7–11/group.

Consider `Nc1ncnc2c1ncn2[C@@H]1O[C@H](COP(=O)(O)OP(=O)(O)OP(=O)(O)O)[C@@H](O)[C@H]1O` [ATP], for which the “intracellular calcium in SH-SY5Y cells” value in the experiment with SH-SY5Y cells (ATP 1 μmol/L, Fluo-4-AM, n=7–11/group) was “increased intracellular calcium”.

As for `COCCCOc1cc(C[C@@H](C[C@H](N)[C@@H](O)C[C@H](C(=O)NCC(C)(C)C(N)=O)C(C)C)C(C)C)ccc1OC` [aliskiren], the “effect on renin or prorenin binding to the PRR” value in the experiment with PRR is “does not alter renin or prorenin binding to the PRR”.

Take `C[C@H](CS)C(=O)N1CCC[C@H]1C(=O)O` [captopril]: in the experiment on SH-SY5Y cells (setting [13]), the “inhibition of prorenin-induced calcium influx” value was “completely blocked”.

Turning to `CCOC(=O)[C@H](CCc1ccccc1)N[C@@H](C)C(=O)N1CCC[C@H]1C(=O)O` [enalapril], the “effect on BP in RA mice, systemic” value in the experiment on hypertensive RA mice [1] is reported as “did not normalize BP”.

Regarding `CCCCc1nc(Cl)c(CO)n1Cc1ccc(-c2ccccc2-c2nn[nH]n2)cc1` [losartan], the “inhibition of prorenin-induced calcium influx” value in the experiment with SH-SY5Y cells (setting [13]) was “completely blocked”. Further, in the experiment with SH-SY5Y cells (losartan 1 μmol/L vs Ang II 10 nmol/L, n=7–11/group), the “inhibition of Ang II-induced intracellular calcium increase” value is on record as “blocked”. For the same molecule, the “effect on mean arterial BP (MAP)” value (in the experiment on hypertensive RA mice [2]; in [3]) was “reduced mean arterial BP” throughout. Also, in the experiment with normotensive SHAM mice, the “effect on MAP in normotensive mice” value is recorded as “did not alter MAP”. Also, the “inhibition of prorenin-induced ERK-1/2 phosphorylation” value in experiment [4] (losartan, prorenin) is on record as “partially blocked”. For the same molecule, in experiment [5] (icv infusion of losartan), the “effect on prorenin-induced hypertension” value is “abolishes prorenin-induced hypertension”. Moreover, the “effect on development of DOCA-salt hypertension” value in experiment [6] is “totally prevents the development of DOCA-salt hypertension”.

Turning to “Ang II: major bioactive peptide of the RAS”, the “intracellular calcium in SH-SY5Y cells” value with SH-SY5Y cells (Ang II 10 nmol/L, Fluo-4-AM, n=7–11/group) is “increased intracellular calcium levels”.

On to RILLKKMPSV [HRP], for which, in [4] (PRO20 or HRP alone, 1 μmol/L, 15 minutes, losartan 10 μmol/L), the “phosphorylated ERK-1/2 levels, peptide alone” value is reported as “unaffected”. Further, the “inhibition of binding of prorenin to the PRR” value with PRR is on record as “no direct inhibitory effect on the binding of prorenin to the PRR”. Moreover, in the experiment with ERK-1/2, the “ERK-1/2 phosphorylation in the retina” value is “increases phosphorylation of extracellular signal–regulated protein kinase 1 and 2”. For the same molecule, the “effect on diabetic nephropathy in rats” value in the experiment on diabetic nephropathy (development) is recorded as “prevent the development of diabetic nephropathy in rats without affecting hyperglycemia”. In addition, the “effect on established diabetic nephropathy in rats” value with diabetic nephropathy (established) was “induce regression of established diabetic nephropathy”. For the same molecule, the “effect on cardiac fibrosis” value in experiment [7] is listed as “attenuates the development of cardiac fibrosis”. In addition, the “effect on beneficial effects of aliskiren on vascular dysfunction” value in [8] was “counteracts the beneficial effects of aliskiren”. Moreover, in the experiment with prorenin, the “conformational change and nonproteolytic activation of prorenin on binding to PRR” value is “inhibits the conformational change and nonproteolytic activation of prorenin”.

B1: human prorenin: unlabeled human prorenin (protein, UniProt P00797 24-406, looked up)
pro-form: LPTDTTTFKRIFLKRMPSIRESLKERGVDMARLGPEWSQPMKRLTLGNTTSSVILTNYMDTQYYGEIGIGTPPQTFKVVFDTGSSNVWVPSSKCSRLYTACVYHKLFDASDSSSYKHNGTELTLRYSTGTVSGFLSQDIITVGGITVTQMFGEVTEMPALPFMLAEFDGVVGMGFIEQAIGRVTPIFDNIISQGVLKEDVFSFYYNRDSENSQSLGGQIVLGGSDPQHYEGNFHYINLIKTGVWQIQMKGVSVGSSTLLCEDGCLALVDTGASYISGSTSSIEKLMEALGAKKRLFDYVVKCNEGPTLPDISFHLGGKEYTLTSADYVFQESYSSKKLCTLAIHAMDIPPPTGPTWALGATFIRKFYTEFDRRNNRIGFALAR
modifications: pro-form
For B1, in [9], the “inhibition of PRO20-FITC binding by unlabeled prorenin” value is reported as “eliminated PRO20-FITC binding”. Besides, the “intracellular calcium in SH-SY5Y cells” value with SH-SY5Y cells (setting [13]) was “increased neuronal intracellular calcium”. In addition, the “calcium influx induced relative to Ang II” value in the experiment with SH-SY5Y cells (human prorenin vs Ang II, SH-SY5Y cells) is given as “to a degree similar to that of Ang II”.

B2: prorenin: prorenin; species not stated at the place (protein, UniProt P00797 24-406, looked up)
pro-form: LPTDTTTFKRIFLKRMPSIRESLKERGVDMARLGPEWSQPMKRLTLGNTTSSVILTNYMDTQYYGEIGIGTPPQTFKVVFDTGSSNVWVPSSKCSRLYTACVYHKLFDASDSSSYKHNGTELTLRYSTGTVSGFLSQDIITVGGITVTQMFGEVTEMPALPFMLAEFDGVVGMGFIEQAIGRVTPIFDNIISQGVLKEDVFSFYYNRDSENSQSLGGQIVLGGSDPQHYEGNFHYINLIKTGVWQIQMKGVSVGSSTLLCEDGCLALVDTGASYISGSTSSIEKLMEALGAKKRLFDYVVKCNEGPTLPDISFHLGGKEYTLTSADYVFQESYSSKKLCTLAIHAMDIPPPTGPTWALGATFIRKFYTEFDRRNNRIGFALAR
modifications: pro-form
As for B2, the ERK-1/2 phosphorylation result in [4] (prorenin alone, serum-free medium) was “markedly increased ERK-1/2 phosphorylation”. Besides, in experiment [10], the “Ang II-dependent plasminogen-activator inhibitor 1 release” value is “increased Ang II–dependent plasminogen-activator inhibitor 1 release”.

B3: mouse prorenin: unlabeled mouse prorenin (protein, UniProt P06281 22-402, looked up)
pro-form: LPTRTATFERIPLKKMPSVREILEERGVDMTRLSAEWGVFTKRPSLTNLTSPVVLTNYLNTQYYGEIGIGTPPQTFKVIFDTGSANLWVPSTKCSRLYLACGIHSLYESSDSSSYMENGSDFTIHYGSGRVKGFLSQDSVTVGGITVTQTFGEVTELPLIPFMLAKFDGVLGMGFPAQAVGGVTPVFDHILSQGVLKEEVFSVYYNRGSHLLGGEVVLGGSDPQHYQGNFHYVSISKTDSWQITMKGVSVGSSTLLCEEGCAVVVDTGSSFISAPTSSLKLIMQALGAKEKRIEEYVVNCSQVPTLPDISFDLGGRAYTLSSTDYVLQYPNRRDKLCTLALHAMDIPPPTGPVWVLGATFIRKFYTEFDRHNNRIGFALAR
modifications: pro-form
In the case of B3, the “inhibition of PRO20-FITC binding by unlabeled prorenin” value in experiment [11] is “completely blocked”. The “BP during intracerebroventricular infusion of prorenin” value in [12] is on record as “induced a rapid increase in BP”. In addition, the “BP in conscious wild-type mice” value in [5] (icv mouse prorenin 2.4 μmol/L, conscious wild-type C57Bl/6J mice) is listed as “increases BP”.

These data come from publication PMC4902274 (Hypertension, 2014).
